Values after ≈ are worked out from the molar mass of the structure shown.
Tests used:
[1] = tested on: Staphylococcus aureus; experiment: Antibacterial activity against Staphylococcus aureus ATCC 29213 by CLSI method; format: functional
[2] = tested on: Staphylococcus aureus; experiment: Antibacterial activity against methicillin-resistant Staphylococcus aureus USA300 by CLSI method; format: functional
[3] = target: DNA gyrase (Staphylococcus aureus, UniProt P0A0K8+P20831); experiment: Inhibition of Staphylococcus aureus Gyrase supercoiling activity assessed as reduction in supercoiling pBR322 DNA by measuring relaxation by bromophenol blue staining based TAE gel method; format: protein-complex assay
[4] = target: Topoisomerase IV (Staphylococcus aureus, UniProt P0C1S7+P0C1U9); experiment: Inhibition of Staphylococcus aureus topoisomerase IV decatenation activity using kDNA as substrate by ethidium bromide/bromophenol blue staining based agarose gel electrophoresis analysis; format: protein-complex assay
[5] = tested on: Staphylococcus aureus; experiment: Antibacterial activity against Staphylococcus aureus 3527 by CLSI method; format: functional
[6] = tested on: Staphylococcus aureus; experiment: Antibacterial activity against Staphylococcus aureus harbouring GyrA D83N mutant by CLSI method; format: functional
[7] = Growth inhibition of human K/VP.5 cells incubated for 48 hrs by NBTI cell counting analysis; format: functional; conditions: K562, 48 h
[8] = tested on: Staphylococcus aureus; experiment: Antibacterial activity against cystic fibrosis isolate Staphylococcus aureus by CLSI method; format: functional
[9] = tested on: Staphylococcus aureus; experiment: Antibacterial activity against Staphylococcus aureus by CLSI method; format: functional
In short: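 MICs were determined by broth microdilution per CLSI guidelines, in triplicate at minimum. Strains were S. aureus ATCC 29213, MRSA USA300 and a cystic fibrosis respiratory isolate, and ranges are given where seen.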

[10] = tested on: Enterococcus sp.; experiment: Antibacterial activity against Enterococcus sp. by CLSI method; format: functional
[11] = tested on: Streptococcus pneumoniae; experiment: Antibacterial activity against Streptococcus pneumoniae by CLSI method; format: functional
[12] = tested on: Acinetobacter baumannii; experiment: Antibacterial activity against Acinetobacter baumannii by CLSI method; format: functional
[13] = tested on: Staphylococcus aureus; experiment: Selectivity index, ratio of IC50 for inhibition of Staphylococcus aureus topoisomerase IV decatenation activity to IC50 for inhibition of Staphylococcus aureus DNA gyrase supercoiling activity
In short: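 Both IC50s were measured in gel-based assays with S. aureus enzymes: supercoiling inhibition for DNA gyrase and decatenation inhibition for TopoIV. The ratio is TopoIV IC50 divided by gyrase IC50.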

[14] = target: DNA gyrase (Staphylococcus aureus, UniProt P0A0K8+P20831, D83N); experiment: Inhibition of Staphylococcus aureus DNA Gyrase D83N mutant assessed as reduction in supercoiling pBR322 DNA by measuring relaxation by bromophenol blue staining based TAE gel method

Row | SMILES | MIC [1] | MIC [2] | IC50 [3] | IC50 [4] | MIC [5] | MIC [6] | IC50 [7] | MIC [8] | MIC50 [9] | MIC50 [10] | MIC50 [11] | MIC50 [12] | Ratio IC50 [13] | IC50 [14]
1 | COc1ccc2ncc(F)c(C(O)C[C@H]3OC[C@H](NCc4cc5c(cn4)OCCO5)CO3)c2n1 (mixture of isomers) | 0.5 µg/mL (≈ 1.06 µM) | 1 µg/mL (≈ 2.12 µM) | 160 nM | 8800 nM | 1 µg/mL (≈ 2.12 µM) | 16 µg/mL (≈ 33.9 µM) | 232000 nM |  |  |  |  |  |  | 
2 | COc1ccc2ncc(F)c(C[C@H](O)[C@H]3OC[C@H](NCc4cc5c(cn4)OCCO5)CO3)c2c1 | 0.25 µg/mL (≈ 0.53 µM) | 0.5 µg/mL (≈ 1.06 µM) | 42 nM | 5700 nM | 0.5 µg/mL (≈ 1.06 µM) | > 8 µg/mL |  | 0.5 µg/mL (≈ 1.06 µM) | 0.25 µg/mL (≈ 0.53 µM) | 0.12 µg/mL (≈ 0.255 µM) | 2 µg/mL (≈ 4.24 µM) | 64 µg/mL (≈ 136 µM) | 136 | 
3 | COc1ccc2ccc(F)c(C[C@H](O)[C@H]3OC[C@H](NCc4ccc(Cl)c(Cl)c4)CO3)c2n1 | 0.25 µg/mL (≈ 0.519 µM) | 0.5 µg/mL (≈ 1.04 µM) | 43 nM | 2300 nM | 0.25 µg/mL (≈ 0.519 µM) | 4 µg/mL (≈ 8.31 µM) |  | 0.25 µg/mL (≈ 0.519 µM) |  |  |  |  | 54 | 
4 | COc1ccc2ncc(F)c(C(O)C[C@H]3OC[C@H](NCc4ccc(C)cc4)CO3)c2c1 (mixture of isomers) | 0.125 µg/mL (≈ 0.293 µM) | 0.5 µg/mL (≈ 1.17 µM) | 110 nM | 14000 nM | 0.5 µg/mL (≈ 1.17 µM) | 16 µg/mL (≈ 37.5 µM) | 21700 nM | 0.5 µg/mL (≈ 1.17 µM) |  |  |  |  |  | 
5 | COc1ccc2ncc(F)c(C[C@H](O)[C@H]3OC[C@H](NCc4cc5c(cn4)OCCC5)CO3)c2n1 | 0.125 µg/mL (≈ 0.266 µM) |  | 140 nM | 1300 nM | 0.5 µg/mL (≈ 1.06 µM) | 8 µg/mL (≈ 17 µM) | 80500 nM | 0.5 µg/mL (≈ 1.06 µM) |  |  |  |  |  | 13000 nM
6 | COc1ccc2ncc(F)c(C[C@H](O)[C@H]3OC[C@H](NCc4ccc(Cl)c(Cl)c4)CO3)c2n1 | ≤ 0.25 µg/mL | 0.125 µg/mL (≈ 0.259 µM) | 160 nM | 1100 nM | 0.125 µg/mL (≈ 0.259 µM) | 4 µg/mL (≈ 8.29 µM) | 22200 nM | 0.125 µg/mL (≈ 0.259 µM) | 0.06 µg/mL (≈ 0.124 µM) | 0.06 µg/mL (≈ 0.124 µM) | 4 µg/mL (≈ 8.29 µM) | > 64 µg/mL |  | 5500 nM
7 | COc1ccc2ncc(F)c(C[C@H](O)[C@H]3OC[C@H](NCc4cc5c(cn4)OCS5)CO3)c2n1 | 0.06 µg/mL (≈ 0.126 µM) | 0.125 µg/mL (≈ 0.263 µM) | 99 nM | 430 nM | 0.125 µg/mL (≈ 0.263 µM) | 1 µg/mL (≈ 2.11 µM) | 118000 nM | 0.25 µg/mL (≈ 0.527 µM) |  |  |  |  |  | 5900 nM
8 | COc1ccc2ncc(F)c(C(O)C[C@H]3OC[C@H](NCc4ccc(Cl)c(Cl)c4)CO3)c2n1 (mixture of isomers) | 0.125 µg/mL (≈ 0.259 µM) | 0.25 µg/mL (≈ 0.518 µM) | 220 nM | 600 nM | ≤ 0.25 µg/mL | 4 µg/mL (≈ 8.29 µM) |  | 0.25 µg/mL (≈ 0.518 µM) |  |  |  |  | 2.7 | 
9 | COc1ccc2ccc(F)c(C[C@H](O)[C@H]3OC[C@H](NCc4ccc5c(n4)NC(=O)CO5)CO3)c2n1 | 0.25 µg/mL (≈ 0.516 µM) | 0.25 µg/mL (≈ 0.516 µM) | 95 nM | 990 nM | 0.25 µg/mL (≈ 0.516 µM) | 2 µg/mL (≈ 4.13 µM) | > 50000 nM | 0.5 µg/mL (≈ 1.03 µM) |  |  |  |  |  | 69000 nM
10 | COc1ccc2ncc(=O)n(CC(O)[C@H]3OC[C@H](NCc4ccc5c(c4)OCCO5)CO3)c2c1 (mixture of isomers) | 0.125 µg/mL (≈ 0.266 µM) | 0.5 µg/mL (≈ 1.06 µM) | 19 nM | 4000 nM | 0.5 µg/mL (≈ 1.06 µM) | 8 µg/mL (≈ 17 µM) | 71100 nM | 0.25 µg/mL (≈ 0.532 µM) |  |  |  |  |  | 
11 | COc1ccc2ccc(F)c(C[C@H](O)[C@H]3OC[C@H](NCc4cc5c(cn4)OCCO5)CO3)c2n1 | 0.125 µg/mL (≈ 0.265 µM) | 0.25 µg/mL (≈ 0.53 µM) | 13 nM | 870 nM | 0.125 µg/mL (≈ 0.265 µM) | 2 µg/mL (≈ 4.24 µM) |  | 0.125 µg/mL (≈ 0.265 µM) |  |  |  |  | 67 | 
12 | COc1ccc2ncc(F)c(C(O)C[C@H]3OC[C@H](NCc4ccc(Cl)c(Cl)c4)CO3)c2c1 (mixture of isomers) | ≤ 0.25 µg/mL | 0.5 µg/mL (≈ 1.04 µM) | 160 nM | 8100 nM | ≤ 0.25 µg/mL | 4 µg/mL (≈ 8.31 µM) | 24500 nM | 0.5 µg/mL (≈ 1.04 µM) |  |  |  |  |  | 
13 | COc1ccc2ncc(F)c(C[C@H](O)[C@H]3OC[C@H](NCc4ccc(C)cc4)CO3)c2c1 | 0.25 µg/mL (≈ 0.586 µM) | 0.5 µg/mL (≈ 1.17 µM) | 14 nM | 4100 nM | 0.5 µg/mL (≈ 1.17 µM) | 8 µg/mL (≈ 18.8 µM) |  | 0.25 µg/mL (≈ 0.586 µM) |  |  |  |  | 294 | 
14 | COc1ccc2ncc(F)c(C(O)C[C@H]3OC[C@H](NCc4cc5c(nn4)OCCS5)CO3)c2c1 (mixture of isomers) | 0.5 µg/mL (≈ 1.02 µM) | 1 µg/mL (≈ 2.05 µM) | 370 nM | 11000 nM | 1 µg/mL (≈ 2.05 µM) | 16 µg/mL (≈ 32.8 µM) | > 200000 nM | 1 µg/mL (≈ 2.05 µM) |  |  |  |  |  | 
15 | COc1ccc2ncc(F)c(C[C@H](O)[C@H]3OC[C@H](NCc4cc5c(nn4)OCCO5)CO3)c2n1 | 0.125 µg/mL (≈ 0.264 µM) | 0.25 µg/mL (≈ 0.528 µM) | 32000 nM | 4800 nM | 0.25 µg/mL (≈ 0.528 µM) | 2 µg/mL (≈ 4.22 µM) | > 200000 nM | 0.25 µg/mL (≈ 0.528 µM) |  |  |  |  |  | 47000 nM
16 | COc1ccc2ncc(F)c(C[C@H](O)[C@H]3OC[C@H](NCc4ccc5c(n4)NC(=O)CO5)CO3)c2c1 | 0.5 µg/mL (≈ 1.03 µM) | 0.25 µg/mL (≈ 0.516 µM) | 84 nM | 1300 nM | 0.25 µg/mL (≈ 0.516 µM) | 4 µg/mL (≈ 8.26 µM) | > 50000 nM | 0.5 µg/mL (≈ 1.03 µM) |  |  |  |  |  | 1900 nM
17 | COc1ccc2ncc(F)c(C[C@H](O)[C@H]3OC[C@H](NCc4ccc(C)cc4)CO3)c2n1 | 0.125 µg/mL (≈ 0.292 µM) | ≤ 0.25 µg/mL | 160 nM | 2700 nM | ≤ 0.25 µg/mL | 8 µg/mL (≈ 18.7 µM) | 46900 nM | 0.25 µg/mL (≈ 0.585 µM) |  |  |  |  |  | 6500 nM
18 | COc1ccc2ncc(F)c(C(O)C[C@H]3OC[C@H](NCc4ccc5c(c4)OCCO5)CO3)c2n1 (mixture of isomers) | ≤ 0.25 µg/mL | 0.25 µg/mL (≈ 0.53 µM) | 22 nM | 3200 nM | ≤ 0.25 µg/mL | 8 µg/mL (≈ 17 µM) | 39200 nM | 0.5 µg/mL (≈ 1.06 µM) |  |  |  |  |  | 
19 | COc1ccc2ncc(F)c(C(O)C[C@H]3OC[C@H](NCc4cc5c(cn4)OCCO5)CO3)c2c1 (mixture of isomers) | 0.5 µg/mL (≈ 1.06 µM) | 1 µg/mL (≈ 2.12 µM) |  | 14000 nM | 1 µg/mL (≈ 2.12 µM) | 16 µg/mL (≈ 33.9 µM) | > 100000 nM | 0.5 µg/mL (≈ 1.06 µM) |  |  |  |  |  | 
20 | COc1ccc2ncc(F)c(C[C@H](O)[C@H]3OC[C@H](NCc4ccc(Cl)c(Cl)c4)CO3)c2c1 | 0.125 µg/mL (≈ 0.26 µM) | 0.25 µg/mL (≈ 0.519 µM) | 56 nM | 1300 nM | 0.25 µg/mL (≈ 0.519 µM) | 4 µg/mL (≈ 8.31 µM) |  | 0.5 µg/mL (≈ 1.04 µM) |  |  |  |  | 24 | 

From ChEMBL document CHEMBL4837261, “Optimization of TopoIV Potency, ADMET Properties, and hERG Inhibition of 5-Amino-1,3-dioxane-Linked Novel Bacterial Topoisomerase Inhibitors: Identification of a Lead with In Vivo Efficacy against MRSA” (J Med Chem, 2021)
